From ChEMBL document CHEMBL2046381, “Defining the mechanism of action and enzymatic selectivity of psammaplin A against its epigenetic targets” (J Med Chem, 2012) come the findings set out here.

Active and inactive are the calls of the source. Unless noted, no cut-off for these calls is given here.

Data set [1] is described as follows: Growth inhibition of human WI38 cells after 96 hrs by sulphorhodamine B assay. The class given is cell-based. The following applies: WI-38 cells. In a few lines: (§1)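 SRB growth assay; MCF7 and WI38 seeded 4000 cells/well, A549 2000 cells/well, attached overnight, then exposed to freshly made drug solutions (0.1 to 50 μM) for 96 h. Fixed with cold 10% TCA, stained with 0.4% SRB; absorbance at 540 nm as percent of untreated control, IC50 from mean absorbance.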

For data set [2], the system named is A549. Briefly: Growth inhibition of human A549 cells after 96 hrs by sulphorhodamine B assay. The following applies: A549, 96 h. The data set is classed as functional. In a few lines: as §1
For orientation: The SRB assay estimates cell density from bound dye.

Data set [3] relates to MCF7. Briefly: Inhibition of Class 1 histone deacetylase in human MCF7 cells assessed as up-regulation of p21 protein level at 1 uM after 24 hrs by Western blot analysis. The class given is cell-based. In a few lines:
(§2)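 MCF7 cells (5 × 10^6 per T75 flask) treated 24 h, harvested by trypsinization, lysed in RIPA on ice; 50 μg total protein resolved on 12% SDS-PAGE, transferred to nitrocellulose and probed for histone, acetylated histone, tubulin, acetylated tubulin, p21 and actin. Untreated cells as negative control.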
(In western blotting, separated proteins are transferred to a membrane and probed.)

Data set [4] deals with MCF7. As to the kind of experiment: Growth inhibition of human MCF7 cells after 96 hrs by sulphorhodamine B assay. The class given is functional. As to conditions: MCF7, 96 h. The method, boiled down:
as §1

Data set [5] addresses T1, Protein deacetylase HDAC6 (Homo sapiens, UniProt Q9UBN7).
T1 sequence (Q9UBN7 whole entry): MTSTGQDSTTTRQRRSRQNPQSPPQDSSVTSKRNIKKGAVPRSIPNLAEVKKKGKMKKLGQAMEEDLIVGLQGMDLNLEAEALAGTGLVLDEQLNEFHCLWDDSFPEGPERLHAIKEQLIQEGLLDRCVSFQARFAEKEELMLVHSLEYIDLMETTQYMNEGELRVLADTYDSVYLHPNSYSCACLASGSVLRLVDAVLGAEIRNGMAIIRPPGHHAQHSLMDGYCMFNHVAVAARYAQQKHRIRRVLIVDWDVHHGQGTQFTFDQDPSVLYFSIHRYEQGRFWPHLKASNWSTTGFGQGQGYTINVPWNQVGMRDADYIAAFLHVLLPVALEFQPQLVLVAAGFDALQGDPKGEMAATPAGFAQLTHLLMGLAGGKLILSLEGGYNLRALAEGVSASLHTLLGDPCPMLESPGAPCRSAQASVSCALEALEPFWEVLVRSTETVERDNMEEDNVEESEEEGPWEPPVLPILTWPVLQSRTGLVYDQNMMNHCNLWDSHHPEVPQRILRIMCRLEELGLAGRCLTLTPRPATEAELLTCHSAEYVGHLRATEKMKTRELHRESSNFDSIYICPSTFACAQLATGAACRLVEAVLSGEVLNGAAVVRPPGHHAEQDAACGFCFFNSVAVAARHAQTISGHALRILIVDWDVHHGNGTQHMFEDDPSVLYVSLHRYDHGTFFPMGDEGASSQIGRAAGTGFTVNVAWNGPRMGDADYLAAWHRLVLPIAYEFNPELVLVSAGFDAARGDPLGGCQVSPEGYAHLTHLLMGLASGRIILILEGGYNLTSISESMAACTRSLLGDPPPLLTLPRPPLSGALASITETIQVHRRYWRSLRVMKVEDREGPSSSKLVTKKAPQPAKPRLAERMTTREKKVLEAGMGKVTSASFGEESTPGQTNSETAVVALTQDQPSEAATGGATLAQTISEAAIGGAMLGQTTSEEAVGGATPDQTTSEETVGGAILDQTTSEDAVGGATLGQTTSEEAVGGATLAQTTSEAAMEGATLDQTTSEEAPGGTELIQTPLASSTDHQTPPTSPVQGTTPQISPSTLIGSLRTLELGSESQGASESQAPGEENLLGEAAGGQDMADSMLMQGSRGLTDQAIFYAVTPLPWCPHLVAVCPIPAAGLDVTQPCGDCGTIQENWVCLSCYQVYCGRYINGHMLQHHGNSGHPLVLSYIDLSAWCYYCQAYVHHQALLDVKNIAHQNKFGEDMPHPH
Briefly: Inhibition of human recombinant HDAC6 using Boc-lys(Ac)-AMC as substrate preincubated for 20 mins with substrate measured after 60 mins by fluorescence analysis.

Data set [6] addresses T2, Protein deacetylase HDAC6 (Homo sapiens) (UniProt Q9UBN7).
T2 sequence (whole entry): T1 sequence (Q9UBN7 whole entry)
Briefly: Inhibition of HDAC6 in human MCF7 cells assessed as change in tubulin acetylation level at 1 uM after 24 hrs by Western blot analysis. The class given is cell-based. In a few lines:
as §2

Data set [7] addresses T3, Histone deacetylase 1 (Homo sapiens, UniProt Q13547). Briefly: Inhibition of HDAC1 in human MCF7 cells assessed as up-regulation of acetylated histone H3 protein level at 1 uM after 24 hrs by Western blot analysis. The data set is classed as cell-based. The method, boiled down:
as §2

In data set [8] the target is T4, Histone deacetylase-like amidohydrolase (Alcaligenes sp. (strain DSM 11172) (Bordetella sp. (strain FB188))) (UniProt Q70I53).
T4 sequence (whole entry): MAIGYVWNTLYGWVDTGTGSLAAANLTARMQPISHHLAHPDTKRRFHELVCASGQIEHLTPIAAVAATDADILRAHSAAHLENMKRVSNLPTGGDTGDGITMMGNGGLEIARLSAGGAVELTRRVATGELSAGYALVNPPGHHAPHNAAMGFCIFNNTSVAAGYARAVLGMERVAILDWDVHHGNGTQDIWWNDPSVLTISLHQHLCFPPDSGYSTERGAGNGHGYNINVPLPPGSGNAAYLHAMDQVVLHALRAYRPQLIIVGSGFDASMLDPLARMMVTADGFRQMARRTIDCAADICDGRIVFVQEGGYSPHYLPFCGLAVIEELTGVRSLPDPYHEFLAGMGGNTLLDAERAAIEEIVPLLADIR
Briefly: Inhibition of Bordetella sp. (strain FB188) N-terminus His-tagged HDAH expressed in Escherichia coli BL21 (DE3) up to 100 uM. As to conditions: Alcaligenaceae bacterium FB188. In a few lines: (§3)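 Recombinant N-terminal His6-tagged HDAH from Bordetella strain FB188, expressed in E. coli BL21, purified on zinc-loaded His-Trap column, eluted with 500 mM imidazole, dialyzed into assay buffer (>98% pure by SDS-PAGE). Tested directly against compounds; thiols generated in situ from disulfides with TCEP.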

In data set [9] the target is T3, Histone deacetylase 1. Briefly: Inhibition of human recombinant HDAC1 using Boc-lys(Ac)-AMC as substrate preincubated for 20 mins with substrate measured after 60 mins by fluorescence analysis.
The target of data set [10] is T5, Histone deacetylase 8 (Homo sapiens, UniProt Q9BY41).
T5 sequence (Q9BY41 whole entry): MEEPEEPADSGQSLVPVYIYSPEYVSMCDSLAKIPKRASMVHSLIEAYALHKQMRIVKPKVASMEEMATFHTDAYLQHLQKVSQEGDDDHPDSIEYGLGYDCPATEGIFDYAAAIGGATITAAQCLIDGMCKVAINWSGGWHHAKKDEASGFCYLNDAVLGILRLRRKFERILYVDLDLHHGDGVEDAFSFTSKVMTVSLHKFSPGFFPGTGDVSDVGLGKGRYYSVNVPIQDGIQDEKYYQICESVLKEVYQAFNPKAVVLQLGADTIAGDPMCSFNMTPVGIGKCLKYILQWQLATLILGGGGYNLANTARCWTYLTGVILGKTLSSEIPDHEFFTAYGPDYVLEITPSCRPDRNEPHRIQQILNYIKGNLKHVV
Briefly: Inhibition of human recombinant HDAC8 using Boc-lys(Ac)-AMC as substrate preincubated for 20 mins with substrate measured after 60 mins by fluorescence analysis.

For data set [11], the target named is T6, Histone deacetylase-like amidohydrolase (Alcaligenes sp. (strain DSM 11172) (Bordetella sp. (strain FB188)), UniProt Q70I53).
T6 sequence (Q70I53 whole entry): T4 sequence (whole entry)
Briefly: Inhibition of Bordetella sp. (strain FB188) N-terminus His-tagged HDAH expressed in Escherichia coli BL21 (DE3). On the set-up: species or system Alcaligenaceae bacterium FB188. The method, boiled down: as §3

In data set [12] the test system is MCF7. As to the kind of experiment: Inhibition of Class 1 histone deacetylase in human MCF7 cells assessed as up-regulation of p21 protein level at 0.5 uM after 24 hrs by Western blot analysis. The class given is cell-based. The method, boiled down: as §2
Data set [13] has as its system Bacteria. As to the kind of experiment: Inhibition of bacterial DNA cytosine-C5 methyltransferase, M.SssI at 5 uM. In a few lines:
(§4)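 One unit M.SssI with 1 μg bacteriophage λ DNA in NEBuffer2 (pH 7.9, 1 mM DTT) plus 160 μM SAM, ±inhibitor, 2 h at 37 °C; heat-inactivated 65 °C 20 min. Methylation read by BstUI digestion (10 units, 1 h 60 °C) and 1.5% agarose gel electrophoresis; run four times with positive and negative controls.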

The target in data set [14] is T7, DNA (cytosine-5)-methyltransferase 1 (Homo sapiens, UniProt P26358). As to the kind of experiment: Inhibition of full length N-terminal His6-tagged human DNMT1 at 120 uM after 1 hr by fluorescence analysis. The method, boiled down:
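Baculovirus-expressed DNMT1 (80 nM final) with SAM (10 μM final) and hemimethylated hairpin oligo (125 nM final) in MOPS buffer pH 6.5 with 1 mM DTT, 1 h room temperature. Stopped with Gla1 plus 125 μM SAH, developed 7 h; fluorescence Ex 485/Em 520 nm. Thiols made in situ by TCEP reduction; no SAM as full-inhibition control.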

The subject of data set [15] is Bacteria. Briefly: Inhibition of bacterial DNA cytosine-C5 methyltransferase, M.SssI at 50 uM. In a few lines:
as §4

A short description of data set [16]: Inhibition of HDAC in cell extract based assay.
Data set [17] deals with T2, Protein deacetylase HDAC6 (Homo sapiens). Briefly: Inhibition of HDAC6 in human MCF7 cells assessed as change in tubulin acetylation level at 5 uM after 24 hrs by Western blot analysis. The class given is cell-based. The method, boiled down: as §2
Data set [18] addresses T7, DNA (cytosine-5)-methyltransferase 1. Briefly: Inhibition of semi-purified DNMT1.
In data set [19] the test system is MCF7. As to the kind of experiment: Inhibition of Class 1 histone deacetylase in human MCF7 cells assessed as up-regulation of p21 protein level at 5 uM after 24 hrs by Western blot analysis. The class given is cell-based. The method, boiled down:
as §2

The target of data set [20] is T3, Histone deacetylase 1. As to the kind of experiment: Inhibition of HDAC1 in human MCF7 cells assessed as up-regulation of acetylated histone H3 protein level at 5 uM after 24 hrs by Western blot analysis. The class given is cell-based. The method, boiled down:
as §2

T3 sequence (Q13547 whole entry): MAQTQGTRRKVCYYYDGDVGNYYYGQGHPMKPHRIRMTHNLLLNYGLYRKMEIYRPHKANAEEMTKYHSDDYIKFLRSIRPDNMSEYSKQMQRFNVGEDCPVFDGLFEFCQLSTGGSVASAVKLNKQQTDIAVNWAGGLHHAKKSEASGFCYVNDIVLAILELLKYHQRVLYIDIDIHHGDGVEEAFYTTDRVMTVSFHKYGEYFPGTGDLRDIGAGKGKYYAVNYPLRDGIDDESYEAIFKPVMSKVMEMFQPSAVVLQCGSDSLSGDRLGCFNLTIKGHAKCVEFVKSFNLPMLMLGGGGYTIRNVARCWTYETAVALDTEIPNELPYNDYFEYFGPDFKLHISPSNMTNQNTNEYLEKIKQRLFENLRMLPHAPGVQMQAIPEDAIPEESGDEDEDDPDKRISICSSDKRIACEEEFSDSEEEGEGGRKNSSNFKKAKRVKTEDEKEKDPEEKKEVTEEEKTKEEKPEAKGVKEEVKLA
T7 sequence (P26358 whole entry): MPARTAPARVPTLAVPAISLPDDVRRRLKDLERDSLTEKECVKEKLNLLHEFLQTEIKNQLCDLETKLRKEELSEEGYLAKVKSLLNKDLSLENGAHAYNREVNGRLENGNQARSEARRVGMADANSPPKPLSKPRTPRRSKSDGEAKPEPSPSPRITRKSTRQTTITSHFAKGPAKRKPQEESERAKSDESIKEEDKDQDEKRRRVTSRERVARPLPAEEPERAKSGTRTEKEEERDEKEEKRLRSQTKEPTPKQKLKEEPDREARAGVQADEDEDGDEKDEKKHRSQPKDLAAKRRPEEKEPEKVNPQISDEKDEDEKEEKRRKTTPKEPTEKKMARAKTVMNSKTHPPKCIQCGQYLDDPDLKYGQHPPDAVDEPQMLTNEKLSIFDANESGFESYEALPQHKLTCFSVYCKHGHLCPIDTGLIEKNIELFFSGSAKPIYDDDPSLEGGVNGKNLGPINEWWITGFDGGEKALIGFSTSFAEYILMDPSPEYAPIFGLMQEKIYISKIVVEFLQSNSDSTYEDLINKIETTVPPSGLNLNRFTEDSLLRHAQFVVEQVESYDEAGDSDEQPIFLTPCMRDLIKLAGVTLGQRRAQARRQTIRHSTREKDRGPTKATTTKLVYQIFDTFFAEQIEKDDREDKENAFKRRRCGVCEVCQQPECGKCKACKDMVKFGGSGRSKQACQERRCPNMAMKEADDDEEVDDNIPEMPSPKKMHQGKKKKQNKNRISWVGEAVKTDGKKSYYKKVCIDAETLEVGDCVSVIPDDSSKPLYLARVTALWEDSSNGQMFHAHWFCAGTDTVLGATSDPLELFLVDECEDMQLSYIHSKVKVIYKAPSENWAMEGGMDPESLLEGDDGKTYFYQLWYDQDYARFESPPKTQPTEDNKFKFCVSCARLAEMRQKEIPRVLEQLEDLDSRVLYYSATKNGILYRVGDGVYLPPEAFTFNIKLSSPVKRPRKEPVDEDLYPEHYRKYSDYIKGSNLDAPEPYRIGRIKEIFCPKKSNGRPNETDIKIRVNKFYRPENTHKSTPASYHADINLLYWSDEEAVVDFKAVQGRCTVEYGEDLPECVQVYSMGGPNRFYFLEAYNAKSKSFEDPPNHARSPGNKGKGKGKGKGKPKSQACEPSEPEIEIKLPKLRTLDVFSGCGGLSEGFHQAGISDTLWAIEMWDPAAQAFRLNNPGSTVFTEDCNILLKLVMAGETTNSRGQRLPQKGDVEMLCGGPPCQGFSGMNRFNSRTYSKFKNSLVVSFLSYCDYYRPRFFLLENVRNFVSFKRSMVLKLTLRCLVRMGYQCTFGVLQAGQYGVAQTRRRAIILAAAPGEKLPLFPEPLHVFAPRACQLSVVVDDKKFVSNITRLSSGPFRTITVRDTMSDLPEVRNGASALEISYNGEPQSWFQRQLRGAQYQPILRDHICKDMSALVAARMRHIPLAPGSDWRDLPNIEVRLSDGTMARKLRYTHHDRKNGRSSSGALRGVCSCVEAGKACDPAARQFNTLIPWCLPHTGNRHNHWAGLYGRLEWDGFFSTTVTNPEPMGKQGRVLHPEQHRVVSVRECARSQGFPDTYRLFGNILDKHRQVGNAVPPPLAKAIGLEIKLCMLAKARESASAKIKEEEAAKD

Usually GI50 stands for the concentration at which growth is held to half of that of the control. Lower therefore signals greater sensitivity of the cells. As usually defined, the IC50 is the concentration at which inhibition is half-maximal. Compound `O=C(CCNC(=O)/C(Cc1ccc(O)c(Br)c1)=N/O)NO` came in with a GI50 at 96 h in [1] of 7.86 µM. The GI50 amounted to 1.59 µM in data set [2] and 1.13 µM in data set [4]. Also, the inhibition result in [3], in data set [7] and in [8] was “Active” in each case. For the same compound, the half-maximal inhibitory concentration (IC50) in [5] amounted to 0.19 µM; in data set [9], 0.002 µM; in data set [10], 1.5 µM; in data set [11], 0.31 µM. Moreover, the inhibition entry in data set [6] was “inactive”.
Turning to `CC(/C=C/C(=O)NO)=C\[C@@H](C)C(=O)c1ccc(N(C)C)cc1`, the inhibition result in data set [12] is “Active”.
With `O=C(NCCS)/C(Cc1ccc(O)c(Br)c1)=N/O`, growth in [1] was halved (GI50 at 96 h) at 3.4 µM. Besides, the inhibition entry in [13] and in data set [15] was “Active” throughout. Besides, the inhibition entry in data set [14] and in [8] was “inactive” each time. In addition, the GI50 worked out at 2.53 µM in [2] and 2.35 µM in data set [4]. Also, the IC50 in data set [9] worked out at 0.0009 µM; in data set [10], 1.3 µM; in data set [11] it was 30.2 µM.
`O=C(NCCSSCCNC(=O)/C(Cc1ccc(O)c(Br)c1)=N/O)/C(Cc1ccc(O)c(Br)c1)=N/O` [PSAMMAPLIN A]: in data set [1], it took 3.44 µM to inhibit growth by half (GI50 at 96 h). Moreover, the inhibition entry in data set [13], in data set [19], in data set [15] and in [20] was “Active” throughout. The GI50 came to 7.5 µM in data set [2] and 1.27 µM in data set [4]. In addition, the half-maximal inhibitory concentration (IC50) is 0.0042 µM in data set [16] and 0.0186 µM in data set [18]. For the same compound, the inhibition entry in [17] was “inactive”.
